Results taken from PMC4944921 (Drug Design, Development and Therapy, 2016).
One block for each compound: values may come before it.

Experiments:
[1] = tested on: Calu-3 cells; test: MTT cytotoxicity assay in Calu-3 cells; format: cell-based, human; settings: comparison of the three compounds
Method in brief: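 Calu-3 cells were seeded at 1×10^5 cells/mL in 96-well plates and grown for 48 h at 37°C in 5% CO2. They were then exposed to test compounds at various concentrations for 48 h. MTT (5 mg/mL stock in PBS) was added for 4 h at 37°C, formazan was dissolved in DMSO, and A490 was read. Viability (%) = (Asample−Ablank)/(Acontrol−Ablank)×100, from the mean of five measurements.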

[2] = tested on: abdominal skin of Rana catesbeiana; settings: menthol 5 mg/mL with puerarin, compared with puerarin alone group; cited from earlier work
[3] = tested on: TJ proteins (occludin, claudin-1, F-actin) in Calu-3 cells; test: Immunofluorescence microscopy of tight junction proteins in Calu-3 cells; format: cell-based, human; settings: 3 hours treatment, vs control group
Method in brief: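 Calu-3 monolayers on collagen-coated 0.4 μm PET Transwell membranes were exposed to test compounds in medium for 3 h. Cells were fixed in cold 4% paraformaldehyde for 30 min and blocked with goat serum for 1 h. Anti-occludin or anti-claudin-1 (1:100, 4°C overnight) was detected with TRITC anti-rabbit or FITC anti-mouse IgG. F-actin was stained with phalloidin (1:150, RT, 30 min) and nuclei with DAPI. Relative AOD = (IntDen/Area) as % of control; three experiments; Dunnett test.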

[4] = tested on: Calu-3 cells; test: TEER change of Calu-3 monolayers after exposure to compounds; format: cell-based, human; settings: A→B and B→A, 30-180 minutes, vs control group
Method in brief: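 Monolayers with TEER above 500 Ω cm2 received drug solution on the apical side (HBSS basolateral) or on the basolateral side (HBSS apical). Untreated monolayers served as control. TEER was read with chopstick electrodes and an epithelial volt–ohm meter at 30, 60, 90, 120, 150 and 180 min. Values are expressed relative to pre-experiment TEER (100%) and compared with control by one-way ANOVA and Dunnett test (P<0.05); three experiments, mean ± SD.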

[5] = cited from earlier work
[6] = Puerarin bidirectional transport across Calu-3 cell monolayers; format: in vitro ADME, human; settings: human
Method in brief: (§1)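 Calu-3 cells (passages 5–10) were grown on collagen-coated PET Transwells, switched to air-interface culture from day 5 and used once TEER exceeded 500 Ω cm2. Monolayers were HBSS-washed and equilibrated for 30 min at 37°C. Drug was placed apically (A→B) or basolaterally (B→A), with shaking at 37°C. Receiver samples were taken at 30–180 min for HPLC-UV at 250 nm (C18; methanol:1% acetate 37:63). Papp was normalised to donor concentration and membrane area; ER = Papp(B→A)/Papp(A→B); n=3.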

[7] = tested on: Calu-3 cell monolayer; test: as above; format: in vitro ADME, human
Method in brief: as §1

Compound: CC1CCC(C(C)C)C(O)C1 (centres unmarked) [menthol]
- relative toxicity to Calu-3 cells [1]: most toxic
- Papp value of puerarin [2]: significantly higher
- relative AOD of occludin, claudin-1, and F-actin [3]: decreased significantly

Compound: C[C@@]12C[C@@]3(O)O[C@@H](O1)[C@]1(COC(=O)c4ccccc4)[C@H]3C[C@@]12O[C@@H]1O[C@H](CO)[C@@H](O)[C@H](O)[C@H]1O [paeoniflorin]
- relative AOD of occludin, claudin-1, and F-actin [3]: did not significantly differ

- Papp at 180 min [6]: < 1.5 ×10⁻⁶ cm/s
- efflux ratio at 180 min, 30 μg/mL ([6]; ER (B→A/A→B), puerarin 30 μg/mL alone): 0.963 ± 0.065
- efflux ratio at 180 min, 60 μg/mL ([6]; ER (B→A/A→B), puerarin 60 μg/mL alone): 1.01 ± 0.032
- Papp A→B at 180 min, 30 μg/mL ([6]; Papp (A→B), puerarin 30 μg/mL alone): 1.22 ± 0.027 ×10⁻⁶ cm/s
- Papp A→B at 180 min, 60 μg/mL ([6]; Papp (A→B), puerarin 60 μg/mL + menthol 15 μg/mL): 1.28 ± 0.084 ×10⁻⁶ cm/s
- Papp A→B at 180 min, 60 μg/mL ([6]; Papp (A→B), puerarin 60 μg/mL + menthol 30 μg/mL): 1.64 ± 0.058 ×10⁻⁶ cm/s
- Papp A→B at 180 min, 60 μg/mL ([6]; Papp (A→B), puerarin 60 μg/mL + menthol 60 μg/mL): 1.79 ± 0.087 ×10⁻⁶ cm/s
- Papp A→B at 180 min, 60 μg/mL ([6]; Papp (A→B), puerarin 60 μg/mL + paeoniflorin 12 μg/mL): 1.24 ± 0.027 ×10⁻⁶ cm/s
- Papp A→B at 180 min, 60 μg/mL ([6]; Papp (A→B), puerarin 60 μg/mL + paeoniflorin 12 μg/mL + menthol 15 μg/mL): 1.3 ± 0.15 ×10⁻⁶ cm/s
- Papp A→B at 180 min, 60 μg/mL ([6]; Papp (A→B), puerarin 60 μg/mL + paeoniflorin 24 μg/mL): 1.23 ± 0.054 ×10⁻⁶ cm/s
- Papp A→B at 180 min, 60 μg/mL ([6]; Papp (A→B), puerarin 60 μg/mL + paeoniflorin 24 μg/mL + menthol 30 μg/mL): 1.56 ± 0.143 ×10⁻⁶ cm/s
- Papp A→B at 180 min, 60 μg/mL ([6]; Papp (A→B), puerarin 60 μg/mL + paeoniflorin 48 μg/mL): 1.23 ± 0.025 ×10⁻⁶ cm/s
- Papp A→B at 180 min, 60 μg/mL ([6]; Papp (A→B), puerarin 60 μg/mL + paeoniflorin 48 μg/mL + menthol 60 μg/mL): 1.96 ± 0.067 ×10⁻⁶ cm/s
- Papp A→B at 180 min, 60 μg/mL ([6]; Papp (A→B), puerarin 60 μg/mL alone): 1.23 ± 0.039 ×10⁻⁶ cm/s
- Papp A→B at 180 min, 120 μg/mL ([6]; Papp (A→B), puerarin 120 μg/mL alone): 1.24 ± 0.053 ×10⁻⁶ cm/s
- Papp A→B at 180 min ([6]; Papp (A→B), puerarin alone, span over 30, 60 and 120 μg/mL): 1.22 to 1.24 ×10⁻⁶ cm/s
- Papp B→A at 180 min, 30 μg/mL ([6]; Papp (B→A), puerarin 30 μg/mL alone): 1.17 ± 0.053 ×10⁻⁶ cm/s
- Papp B→A at 180 min, 60 μg/mL ([6]; Papp (B→A), puerarin 60 μg/mL + menthol 15 μg/mL): 1.36 ± 0.083 ×10⁻⁶ cm/s
- Papp B→A at 180 min, 60 μg/mL ([6]; Papp (B→A), puerarin 60 μg/mL + menthol 30 μg/mL): 1.8 ± 0.111 ×10⁻⁶ cm/s
- Papp B→A at 180 min, 60 μg/mL ([6]; Papp (B→A), puerarin 60 μg/mL + menthol 60 μg/mL): 2.07 ± 0.151 ×10⁻⁶ cm/s
- Papp B→A at 180 min, 60 μg/mL ([6]; Papp (B→A), puerarin 60 μg/mL + paeoniflorin 12 μg/mL): 1.24 ± 0.037 ×10⁻⁶ cm/s
- Papp B→A at 180 min, 60 μg/mL ([6]; Papp (B→A), puerarin 60 μg/mL + paeoniflorin 12 μg/mL + menthol 15 μg/mL): 1.29 ± 0.067 ×10⁻⁶ cm/s
- Papp B→A at 180 min, 60 μg/mL ([6]; Papp (B→A), puerarin 60 μg/mL + paeoniflorin 24 μg/mL): 1.25 ± 0.032 ×10⁻⁶ cm/s
- Papp B→A at 180 min, 60 μg/mL ([6]; Papp (B→A), puerarin 60 μg/mL + paeoniflorin 24 μg/mL + menthol 30 μg/mL): 1.91 ± 0.254 ×10⁻⁶ cm/s
- Papp B→A at 180 min, 60 μg/mL ([6]; Papp (B→A), puerarin 60 μg/mL + paeoniflorin 48 μg/mL): 1.29 ± 0.035 ×10⁻⁶ cm/s
- Papp B→A at 180 min, 60 μg/mL ([6]; Papp (B→A), puerarin 60 μg/mL + paeoniflorin 48 μg/mL + menthol 60 μg/mL): 2.14 ± 0.13 ×10⁻⁶ cm/s
- Papp B→A at 180 min, 60 μg/mL ([6]; Papp (B→A), puerarin 60 μg/mL alone): 1.24 ± 0.055 ×10⁻⁶ cm/s
- Papp B→A at 180 min, 120 μg/mL ([6]; Papp (B→A), puerarin 120 μg/mL alone): 1.27 ± 0.104 ×10⁻⁶ cm/s
- Papp B→A at 180 min ([6]; Papp (B→A), puerarin alone, span over 30, 60 and 120 μg/mL): 1.17 to 1.27 ×10⁻⁶ cm/s
- efflux ratio at 180 min ([6]; efflux ratio (ER), puerarin alone, each concentration 30, 60, 120 μg/mL): < 1.5
- ER (B→A/A→B) ([7]; puerarin 60 μg/mL + menthol 15 μg/mL): 1.065±0.116
- ER (B→A/A→B) ([7]; puerarin 60 μg/mL + menthol 30 μg/mL): 1.100±0.060
- ER (B→A/A→B) ([7]; puerarin 60 μg/mL + menthol 60 μg/mL): 1.157±0.088
- ER (B→A/A→B) ([7]; puerarin 60 μg/mL + paeoniflorin 12 μg/mL): 1.002±0.039
- ER (B→A/A→B) ([7]; puerarin 60 μg/mL + paeoniflorin 12 μg/mL + menthol 15 μg/mL): 0.999±0.150
- ER (B→A/A→B) ([7]; puerarin 60 μg/mL + paeoniflorin 24 μg/mL): 1.018±0.065
- ER (B→A/A→B) ([7]; puerarin 60 μg/mL + paeoniflorin 24 μg/mL + menthol 30 μg/mL): 1.228±0.157
- ER (B→A/A→B) ([7]; puerarin 60 μg/mL + paeoniflorin 48 μg/mL): 1.049±0.027
- ER (B→A/A→B) ([7]; puerarin 60 μg/mL + paeoniflorin 48 μg/mL + menthol 60 μg/mL): 1.091±0.048
- ER (B→A/A→B) ([7]; puerarin 120 μg/mL alone): 1.023±0.070
- efflux ratio (ER) ([7]; puerarin alone, each concentration 30, 60, 120 μg/mL): ~ 1
Compound: O=c1c(-c2ccc(O)cc2)coc2c([C@@H]3O[C@H](CO)[C@@H](O)[C@H](O)[C@H]3O)c(O)ccc12 [puerarin]
- relative toxicity to Calu-3 cells [1]: safer and less irritating than paeoniflorin
- trend of TEER change [4]: no difference from the control group
- AUC0−∞ (plasma) ([5]; Tongqiaosanyu, caudal vein injection, rats): 787.99±70.44 mg⋅min⋅L^−1
- AUC0–∞ (plasma) ([5]; Tongqiaosanyu, nasal administration, rats): 376.56±93.93 mg⋅min⋅L^−1
- brain drug targeting index ([5]; intranasal administration): 2.70
- brain targeting coefficient (Re) ([5]; intranasal administration): 132.25%
- absolute bioavailability ([5]; nasal administration): 47.78%
- relative AOD of occludin, claudin-1, and F-actin [3]: did not significantly differ
